Converted amounts (≈) assume the structure as drawn.
Experiments:
mAb 2G11G4 [1] = test: indirect competitive ELISA; assay type: binding, mouse; settings: for Cross reactivity: (IC50 of dihydroartemisinin/IC50 of the other compound) × 100; for IC50: icELISA, mAb 2G11G4, coating antigen 9-O-succinyldihydroartemisinin-OVA
mAb 2G11G4 [2] = test: colloidal gold-based lateral flow immunoassay; assay type: binding, mouse; settings: for dipstick cross-reaction: drug concentration less than 100 ng/mL; for dipstick test line: standards at 100 ng/mL; for dipstick inhibition: standards at 500 ng/mL
How it was run: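 Anti-DHA mAb adsorbed onto 30 nm colloidal gold at pH 7.8, blocked with BSA, pelleted and resuspended in 0.01 M PBS pH 7.0. Gold-mAb was used at 30 μg/mL. Capture lines on nitrocellulose were 9-O-succinyl-DHA-BSA (1 mg/mL, test) and goat anti-mouse IgG (0.4 mg/mL, control), 5 mm apart. Aqueous DHA standards were 0–100 ng/mL. Indicator range is the lowest concentration at which the test line disappears visually.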

[3] = general statement, no reference given; cited from earlier work
[4] = time course of DHA degradation in malaria culture, measured by icELISA; assay type: in vitro ADME, Plasmodium falciparum
[5] = buffer solution (pH=7.4); cited from earlier work
mAb 3D82G7 = settings: cited from earlier work
[6] = tested on: artemisinin antibody developed earlier; settings: cited from earlier work

Row | SMILES | IC50 (mAb 2G11G4 [1]) | Cross reactivity (mAb 2G11G4 [1]) | dipstick cross-reaction (mAb 2G11G4 [2]) | dipstick test line (mAb 2G11G4 [2]) | dipstick inhibition (mAb 2G11G4 [2]) | also measured
1 | CCN(CC)Cc1cc(Nc2ccnc3cc(Cl)ccc23)ccc1O [Amodiaquine] | >20 µg/mL | <0.02% |  |  |  | 
2 | CO[C@H]1O[C@@H]2O[C@@]3(C)CC[C@H]4[C@H](C)CC[C@@H]([C@H]1C)[C@@]24OO3 [Artemether] | >20 µg/mL | <0.02% | did not cross-react | showed obvious color | no inhibition | water solubility [3]: poor water solubility
3 | C[C@@H]1CC[C@H]2[C@@H](C)C(=O)O[C@@H]3O[C@@]4(C)CC[C@@H]1[C@]32OO4 [Artemisinin] | 0.00222 µg/mL (≈ 0.00786 µM) | 52.3% | did not cross-react | showed obvious color | different degrees of inhibition | water solubility [3]: poor water solubility
4 | CCN(CC)CCCC(C)Nc1ccnc2cc(Cl)ccc12 (stereo not drawn) [Chloroquine] | >20 µg/mL |  |  |  |  | 
5 | C[C@H]1[C@H](OC(=O)CCC(=O)O)O[C@@H]2O[C@@]3(C)CC[C@H]4[C@H](C)CC[C@@H]1[C@@]24OO3 [Artesunate] | 0.0704 µg/mL (≈ 0.183 µM) | 1.6% | did not cross-react | showed obvious color | different degrees of inhibition | Cross reactivity (mAb 2G11G4 [1]; listed as artesunate): low or no cross reactivity; cross-reactivity (mAb 3D82G7): 460%; cross-reactivity [6]: 650%

Now from value to molecule, other results behind:

Row | IC50 (mAb 2G11G4 [1]) | SMILES | Cross reactivity (mAb 2G11G4 [1]) | dipstick cross-reaction (mAb 2G11G4 [2]) | dipstick test line (mAb 2G11G4 [2]) | dipstick inhibition (mAb 2G11G4 [2]) | also measured
6 | 0.00116 µg/mL (≈ 0.00408 µM) | C[C@H]1[C@@H](O)O[C@@H]2O[C@@]3(C)CC[C@H]4[C@H](C)CC[C@@H]1[C@@]24OO3 [Dihydroartemisinin] | 100% |  |  |  | half-life at 200 nM ([4]; Plasmodium falciparum): 3.64 ± 0.48 h; half-life at 200 nM ([4]; culture medium only (no cells)): 5.56 ± 0.87 h; DHA concentration after 12 h of incubation ([4]; parasite culture at 5% parasitemia, starting concentration 200 nM): < 4 nM; half-life at 200 nM ([4]; red blood cells in culture medium at 5% hematocrit): 4.55 ± 0.69 h; half-life [5]: 5.5 h; working range (IC20 – IC80) (mAb 2G11G4 [1]; DHA concentration causing 20–80% inhibition of the signal): 0.00026 to 0.00487 µg/mL; indicator range (lowest concentration at which the test line was not visible) (mAb 2G11G4 [2]; dipstick, serially diluted standard DHA): 50 to 100 ng/mL
7 | >20 µg/mL | Clc1ccc2c(N3CCN(CCCN4CCN(c5ccnc6cc(Cl)ccc56)CC4)CC3)ccnc2c1 [Piperaquine] | <0.02% |  |  |  | 
8 | >20 µg/mL | CCCCN(CCCC)CC(O)c1cc(Cl)cc2c1-c1ccc(Cl)cc1/C2=C/c1ccc(Cl)cc1 (stereo not drawn) [Lumefantrine] | <0.02% |  |  |  | 

Source: PMC6363535 (Journal of pharmaceutical and biomedical analysis, 2018)
